The source of these data is article PMC9704493 (RSC Advances, 2022).

Holding throughout (type): cell-based, human
Assay [1] has as its system HCT-116 colorectal carcinoma cells. In words: MTT cell viability assay, HCT-116. Particulars: for Selectivity indices (SI), HCT-116: HCT-116 versus MRC-5 fibroblasts. A digest of the protocol:
(§1)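 Cells were seeded at 3 × 10^3 per well and grown for 24 h at 37 °C/5% CO2. A T0 plate was read at dosing and the others after 72 h. MTT (5 mg mL−1 in PBS) was added for 2.5 h, formazan dissolved in DMSO, and absorbance read at 550 nm. GI50 was interpolated, in triplicate. SI compares MRC-5 with cancer-line activity.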
In general terms: Tetrazolium assays rely on reduction of a dye to a coloured formazan, in cell work by metabolically active cells.

Assay [2] has as its system MCF-7 breast cancer cells. Description: MTT cell viability assay, MCF-7. Particulars: for Selectivity indices (SI), MCF-7: MCF-7 versus MRC-5 fibroblasts. A digest of the protocol:
as §1

A further assay relates to MRC-5 fibroblasts. Description: MTT cell viability assay, MRC-5 normal fibroblasts. Particulars: read-out: GI50 values (M) mean ± SD, MRC-5. A digest of the protocol:
as §1

Setting [3] is: Homo sapiens, MCF7, 72 h, read-out: GI50 values (µM) mean ±SD, MCF-7.
Where [4] appears, read: Homo sapiens, HCT-116, 72 h, read-out: GI50 values (M) mean ± SD, HCT-116.
Setting [5] is: Homo sapiens, MCF7, 72 h, read-out: GI50 values (M) mean ± SD, MCF-7.
The mark [6] stands for this setting: read-out: GI50 values (M) mean ± SD, HCT-116, MTT, 72 h exposure.
Where [7] appears, read: read-out: GI50 values (M) mean ± SD, MCF-7, MTT, 72 h exposure.

Read-outs that look alike come from different tables or passages of the source.

As to `N#Cc1ccc(-c2csc(NN=Cc3cccc(I)c3)n2)cc1` [Compound 3d, 2-(2-(3-Iodobenzylidene)hydrazinyl)-4-(4-cyanophenyl) thiazole], the “fold reduction in potency against HCT-116 cells” value in assay [1] (relative to its potency against MCF-7 cells) came to 5 fold. In addition, the GI50 in assay [2] (setting [3]) was 2.3 µM.

For `Cc1cc(C)c(C=NNc2nc(-c3ccc(C#N)cc3)cs2)c(C)c1` [Compound 3v, 2-(2-(2,4,6-Trimethylbenzylidene)hydrazinyl)-4-(4-cyanophenyl) thiazole], the “Selectivity indices (SI), HCT-116” value in assay [1] worked out at 2.8. The GI50 in assay [1] (setting [4]) was 4e-06 ± 1e-06 M; in assay [2] (setting [5]), 4.2 ± 0.6 µM; with MRC-5 fibroblasts (Homo sapiens, MRC5, 72 h) it was 1.12e-05 ± 3e-07 M. Also, the “Selectivity indices (SI), MCF-7” value in assay [2] was 2.7.

For `N#Cc1ccc(-c2csc(NN=Cc3c(F)cc(F)cc3F)n2)cc1` [Compound 3w, 2-(2-(2,4,6-Trifluorobenzylidene)hydrazinyl)-4-(4-cyanophenyl) thiazole], the “Selectivity indices (SI), HCT-116” value in assay [1] was 0.7. Besides, the 50% growth inhibitory concentration (GI50) in assay [1] (setting [4]) worked out at 1.5e-06 ± 8e-07 M; in assay [2] (setting [5]) it was 7 ± 0.2 µM; in the assay on MRC-5 fibroblasts (Homo sapiens, MRC5, 72 h), 1.1e-06 ± 5e-07 M. Further, the “Selectivity indices (SI), MCF-7” value in assay [2] was 0.2.

As for `N#Cc1ccc(-c2csc(NN=Cc3cc(F)cc(Br)c3)n2)cc1` [Compound 3p, 2-(2-(3-Bromo-5-fluorobenzylidene)hydrazinyl)-4-(4-cyanophenyl) thiazole], the “Selectivity indices (SI), HCT-116” value in assay [1] stood at 2.2. Further, the GI50 in assay [1] (setting [4]) was 8.1e-06 ± 2e-07 M; in assay [2] (setting [5]), 7.3 ± 0.2 µM; in the assay on MRC-5 fibroblasts (Homo sapiens, MRC5, 72 h) it was 1.77e-05 ± 7e-07 M. For the same compound, the “Selectivity indices (SI), MCF-7” value in assay [2] turned out to be 2.4.

With `N#Cc1ccc(-c2csc(NN=Cc3cc(Br)cc([N+](=O)[O-])c3)n2)cc1` [Compound 3r, 2-(2-(3-Bromo-5-nitrobenzylidene)hydrazinyl)-4-(4-cyanophenyl) thiazole], in assay [1], the “Selectivity indices (SI), HCT-116” value was 4.1. Moreover, the 50% growth inhibitory concentration (GI50) was 3e-06 ± 1e-06 M in assay [1] (setting [4]); 4.1 ± 0.4 µM in assay [2] (setting [5]); 1.22e-05 ± 6e-07 M in the assay on MRC-5 fibroblasts (Homo sapiens, MRC5, 72 h). Further, the “Selectivity indices (SI), MCF-7” value in assay [2] stood at 3.

In the case of “2-(2-(1-(4-Fluorophenyl)ethylidene)hydrazinyl)-4-(4-cyanophenyl) thiazole [Compound 3e]”, the “Selectivity indices (SI), HCT-116” value in assay [1] is listed as 6.5. The GI50 in assay [1] (setting [6]) stood at 6.9e-06 ± 2e-07 M; in assay [2] (setting [7]) it was 28.5 ± 0.8 µM; in the assay with MRC-5 fibroblasts (MTT, 72 h exposure), 4.47e-05 ± 2e-07 M. Also, in assay [2], the “Selectivity indices (SI), MCF-7” value came to 1.6.

`Cc1ccc(C)c(C=NNc2nc(-c3ccc(C#N)cc3)cs2)c1` [Compound 3i, 2-(2-(2,5-Dimethylbenzylidene)hydrazinyl)-4-(4-cyanophenyl) thiazole]: the “Selectivity indices (SI), HCT-116” value in assay [1] was 0.8. Besides, the GI50 in assay [1] (setting [4]) amounted to 8e-06 ± 3e-07 M; in assay [2] (setting [5]), 7.1 ± 0.3 µM; in the assay on MRC-5 fibroblasts (Homo sapiens, MRC5, 72 h), 6.2e-06 ± 4e-07 M. For the same compound, in assay [2], the “Selectivity indices (SI), MCF-7” value is given as 0.9.

`Cc1nc(C=NNc2nc(-c3ccc(C#N)cc3)cs2)sc1C` [3d′, 2-(2-((4,5-Dimethylthiazol-2-yl)methylene) hydrazinyl)-4-(4-cyanophenyl) thiazole]: the “Selectivity indices (SI), HCT-116” value in assay [1] was determined as 5.1. Moreover, the 50% growth inhibitory concentration (GI50) stood at 4.4e-06 ± 2e-07 M in assay [1] (setting [4]); 9 ± 1.2 µM in assay [2] (setting [5]); 2.25e-05 ± 2e-06 M in the assay on MRC-5 fibroblasts (Homo sapiens, MRC5, 72 h). In addition, the “Selectivity indices (SI), MCF-7” value in assay [2] worked out at 2.5.

For the compound `COc1cc(OC)c(OC)cc1C=NNc1nc(-c2ccc(C#N)cc2)cs1` [Compound 3z, 2-(2-(2,4,5-Trimethoxybenzylidene)hydrazinyl)-4-(4-cyanophenyl) thiazole], the “Selectivity indices (SI), HCT-116” value in assay [1] came out at 11.5. For the same compound, the 50% growth inhibitory concentration (GI50) in assay [1] (setting [4]) is 1.9e-06 ± 5e-07 M; in assay [2] (setting [5]) it was 2.5 ± 0.2 µM; in the assay on MRC-5 fibroblasts (Homo sapiens, MRC5, 72 h), 2.18e-05 ± 2e-07 M. Further, the “fold increase in activity against HCT-116 cells” value in assay [1] (relative to compound 3j) is on record as 3.5 fold. In assay [2], the “Selectivity indices (SI), MCF-7” value worked out at 8.7.

Turning to `N#Cc1ccc(-c2csc(N/N=C/c3cccc(I)c3)n2)cc1` [d], the concentration for 50% growth inhibition (GI50) turned out to be 1.13e-05 ± 7e-07 M in assay [1] (setting [4]); 2.3 ± 0.2 µM in assay [2] (setting [5]); 3.49e-05 ± 3e-07 M with MRC-5 fibroblasts (Homo sapiens, MRC5, 72 h).

As for `N#Cc1ccc(-c2csc(NN=Cc3cccc(F)c3)n2)cc1` [Compound 3b, 2-(2-(3-Fluorobenzylidene)hydrazinyl)-4-(4-cyanophenyl) thiazole], the concentration for 50% growth inhibition (GI50) amounted to 2.2e-06 M in assay [1] (Homo sapiens, HCT-116, 72 h, read-out: GI50 values (µM) mean ±SD, HCT-116) and 36.6 µM in assay [2] (setting [3]).

Consider `N#Cc1ccc(-c2csc(NN=Cc3c(O)cc(O)cc3O)n2)cc1` [Compound 3x, 2-(2-(2,4,6-Trihydroxybenzylidene)hydrazinyl)-4-(4-cyanophenyl) thiazole], for which the “Selectivity indices (SI), HCT-116” value in assay [1] is recorded as 3.4. Moreover, the GI50 came out at 4.7e-06 ± 3e-07 M in assay [1] (setting [4]); 2.3 ± 0.3 µM in assay [2] (setting [5]); 1.58e-05 ± 5e-07 M with MRC-5 fibroblasts (Homo sapiens, MRC5, 72 h). Further, the “Selectivity indices (SI), MCF-7” value in assay [2] came out at 6.9.

Consider `COc1cc(C=NNc2nc(-c3ccc(C#N)cc3)cs2)cc(OC)c1` [Compound 3o, 2-(2-(3,5-Dimethoxybenzylidene)hydrazinyl)-4-(4-cyanophenyl) thiazole], for which the “Selectivity indices (SI), HCT-116” value in assay [1] is reported as 0.5. In addition, the GI50 in assay [1] (setting [4]) worked out at 3.56e-05 ± 1.1e-06 M; in assay [2] (setting [5]), 47.8 ± 1.1 µM; in the assay with MRC-5 fibroblasts (Homo sapiens, MRC5, 72 h) it was 1.65e-05 ± 5e-07 M. The “Selectivity indices (SI), MCF-7” value in assay [2] amounted to 0.4.

For `COc1cc(C=NNc2nc(-c3ccc(C#N)cc3)cs2)cc(OC)c1OC` [Compound 3y, 2-(2-(3,4,5-Trimethoxybenzylidene)hydrazinyl)-4-(4-cyanophenyl) thiazole], the “Selectivity indices (SI), HCT-116” value in assay [1] is 14.6. Further, the concentration for 50% growth inhibition (GI50) in assay [1] (setting [4]) is 1.6e-06 ± 4e-07 M; in assay [2] (setting [5]), 2.7 ± 0.1 µM; in the assay on MRC-5 fibroblasts (Homo sapiens, MRC5, 72 h), 2.34e-05 ± 3e-07 M. The “Selectivity indices (SI), MCF-7” value in assay [2] was determined as 8.7.

Consider `N#Cc1ccc(-c2csc(N/N=C/c3cccc(F)c3)n2)cc1` [b], for which the GI50 in assay [1] (setting [4]) worked out at 2.2e-06 ± 5e-07 M; in assay [2] (setting [5]) it was 36.6 ± 1.4 µM; in the assay on MRC-5 fibroblasts (Homo sapiens, MRC5, 72 h), 1.68e-05 ± 5e-07 M.

With `N#Cc1ccc(-c2csc(NN=Cc3cc(Cl)ccc3O)n2)cc1` [Compound 3g, 2-(2-(5-Chloro-2-hydroxybenzylidene) hydrazinyl)-4-(4-cyanophenyl) thiazole], the “Selectivity indices (SI), HCT-116” value in assay [1] is recorded as 1.7. The GI50 came to 9.7e-06 ± 4e-07 M in assay [1] (setting [4]); 4.1 ± 0.4 µM in assay [2] (setting [5]); 1.68e-05 ± 7e-07 M in the assay on MRC-5 fibroblasts (Homo sapiens, MRC5, 72 h). Moreover, in assay [2], the “Selectivity indices (SI), MCF-7” value is given as 4.1.

Consider `CCOc1cc(C=NNc2nc(-c3ccc(C#N)cc3)cs2)ccc1O` [Compound 3s, 2-(2-(3-Ethoxy-4-hydroxybenzylidene) hydrazinyl)-4-(4-cyanophenyl) thiazole], for which the “Selectivity indices (SI), HCT-116” value in assay [1] amounted to 2.2. Besides, the GI50 worked out at 8.4e-06 ± 6e-07 M in assay [1] (setting [4]); 7.3 ± 0.8 µM in assay [2] (setting [5]); 1.81e-05 ± 4e-07 M in the assay with MRC-5 fibroblasts (Homo sapiens, MRC5, 72 h). Further, the “Selectivity indices (SI), MCF-7” value in assay [2] stood at 2.5.

As for `N#Cc1ccc(-c2csc(NN=Cc3ccc(Cl)c(Cl)c3)n2)cc1` [Compound 3u, 2-(2-(3,4-Dichlorobenzylidene)hydrazinyl)-4-(4-cyanophenyl) thiazole], the “Selectivity indices (SI), HCT-116” value in assay [1] worked out at 1.1. For the same compound, the GI50 stood at 2.72e-05 ± 5e-07 M in assay [1] (setting [4]); 12.8 ± 0.7 µM in assay [2] (setting [5]); 3.04e-05 ± 2e-07 M in the assay with MRC-5 fibroblasts (Homo sapiens, MRC5, 72 h). The “Selectivity indices (SI), MCF-7” value in assay [2] is given as 2.4.

In the case of `N.N.[Cl][Pt][Cl]` [cisplatin, reference compound], the “Selectivity indices (SI), HCT-116” value in assay [1] turned out to be 0.9. For the same compound, the 50% growth inhibitory concentration (GI50) is 9.8e-06 ± 2e-07 M in assay [1] (setting [6]); 7.5 ± 0.7 µM in assay [2] (setting [7]); 9.7e-06 ± 4e-07 M with MRC-5 fibroblasts (MTT, 72 h exposure). In addition, the “Selectivity indices (SI), MCF-7” value in assay [2] is 1.3.

The GI50 is the concentration giving 50% growth inhibition.
